Data: ChEMBL document CHEMBL4330067, “Synthesis and mechanistic studies of diketo acids and their bioisosteres as potential antibacterial agents” (Eur J Med Chem, 2019)
In brackets after ≈: the same amount, converted by molar mass. Activity calls are given as the source filed them. The calls are words filed in the database; no cut-off is given here.

Key:
[1] = tested on: Mycobacterium tuberculosis; test: Inhibition of Mycobacterium tuberculosis methionine aminopeptidase 1C at 100 uM using Met-AMC as substrate relative to control
How it was run: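 Purified MtMetAP1c (4 µM) in 50 mM Hepes pH 7.5 with 150 mM KCl and CoCl2 at three molar equivalents of enzyme. Substrate was L-Met-AMC at 50, 100 or 150 µM. Compounds came from 10 mM DMSO stocks. Percent inhibition was taken against the uninhibited control.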

Escherichia coli [2] = test: Antibacterial activity against Escherichia coli MRAE33 after overnight incubation; type: functional
How it was run: (§1)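 Multidrug-resistant E. coli isolates in Luria broth, test range 8 to 1024 µg/mL (ciprofloxacin 0.49 to 63.3 µg/mL). Inoculum 10 µL of a 1000-fold diluted 0.1 OD600 culture, incubated overnight at 37 °C. OD read at 600 nm. % inhibition = (a−b)/a×100, with media and compound-colour blanks subtracted.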

Escherichia coli [3] = test: Synergistic antibacterial activity against Escherichia coli MRAE33 assessed as fractional inhibitory concentration index after 18 hrs in presence of ciprofloxacin by checkerboard method; type: functional
How it was run: (§2)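 Checkerboard combination with ciprofloxacin in Mueller-Hinton broth: compound 1024 to 16 µg/mL crossed with ciprofloxacin 128 to 2 µg/mL. Inoculum 5×10⁵ CFU/mL suspension, 18 h at 37 °C. Fractional inhibitory concentration index derived from the combination.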

CHO = test: Cytotoxicity against CHO cells at 300 ug/mL after 48 hrs by MTT assay; type: cell-based, Cricetulus griseus; conditions: chinese hamster
How it was run: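 MTT assay: cells maintained in DMEM with 10% FBS and penicillin/streptomycin at 37 °C, 5% CO2. Seeded at approx. 2×10⁴ cells/well, 24 h before treatment, then exposed to 10 to 400 µg/mL for 48 h at 37 °C. MTT (5 mg/mL stock in PBS) added for 4 h, formazan dissolved in DMSO, A570 read. Triplicate wells; viability given relative to untreated cells.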

Escherichia coli [4] = test: Antibacterial activity against Escherichia coli MRA11 after overnight incubation; type: functional; how it was run: as §1
Escherichia coli [5] = test: Synergistic antibacterial activity against Escherichia coli MRAE33 assessed as ciprofloxacin MIC at 16 to 1024 ug/mL after 18 hrs by checkerboard method; type: functional; conditions: MRAE33, 18 h; how it was run: as §2
Pseudomonas aeruginosa [6] = test: Anti-biofilm activity against Pseudomonas aeruginosa after 24 hrs by XTT assay; type: functional, organism-based
How it was run: (§3)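 Biofilm XTT reduction assay: serial dilutions 1000 to 7.8 µg/mL in tryptic soy broth, inoculum approx. 5×10⁵ CFU/mL, 37 °C for 24 h static. Non-adherent cells removed by PBS wash, XTT added, 90 min at 37 °C in dark, absorbance at 490 nm. IC50 (50% inhibition of biofilm formation) read from dose-response curves.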

Escherichia coli [7] = test: Antibacterial activity against Escherichia coli MROB11 after overnight incubation; type: functional; how it was run: as §1
Escherichia coli [8] = test: Antibacterial activity against Escherichia coli MRAE32 after overnight incubation; type: functional; how it was run: as §1
Enterococcus faecalis = test: Antibacterial activity against Enterococcus faecalis MTCC 439 after 24 hrs by broth dilution assay; type: functional; conditions: MTCC 439, 24 h
How it was run: (§4)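 Broth dilution per NCCLS in nutrient broth, serial dilutions 1000 to 7.8 µg/mL, DMSO below 4% final. Inoculum approx. 2.5×10⁶ cells/mL, 37 °C with shaking at 150 rpm for 24 h. MIC taken as the lowest concentration with no visible growth. Ciprofloxacin served as positive control.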

Pseudomonas aeruginosa [9] = test: Bactericidal activity against Pseudomonas aeruginosa at 1 to 2 times MIC after 24 hrs by spectrophotometric analysis; type: functional, organism-based
How it was run: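 Growth kinetics in 50 mL nutrient broth seeded at approx. 2×10⁶ cells/mL, compound at 2MIC, MIC and ½MIC, 37 °C at 160 rpm. Ciprofloxacin 10 µg/mL as positive control. 1 mL aliquots taken every 2 h from 0 to 22 h. Turbidity read at 600 nm and OD plotted against time.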

Escherichia coli [10] = test: Antibacterial activity against Escherichia coli MRC17 after overnight incubation; type: functional; how it was run: as §1
Streptococcus pneumoniae = test: Inhibition of Streptococcus pneumoniae methionine aminopeptidase 1A at 100 uM using Met-AMC as substrate relative to control
How it was run: (§5)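 Purified MetAP at 4 µM in 50 mM HEPES with 150 mM KCl and CoCl2 at 3 molar equivalents of enzyme. pH 7.5 for SpMetAP1a and EfMetAP1a, pH 8.0 for HsMetAP1b. Substrate L-Met-AMC at 50, 100 and 150 µM. Compounds (10 mM DMSO stocks) tested over 1 to 120 µM for % inhibition; Ki by Dixon method.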

Escherichia coli [11] = test: Antibacterial activity against Escherichia coli MRA11 at 512 ug/mL after 24 hrs by broth dilution assay relative to control; type: functional; how it was run: as §1
Klebsiella pneumoniae = test: Anti-biofilm activity against Klebsiella pneumoniae after 24 hrs by XTT assay; type: functional, organism-based; how it was run: as §3
Escherichia coli [12] = test: Antibacterial activity against Escherichia coli MRC24 at 512 ug/mL after 24 hrs by broth dilution assay relative to control; type: functional; how it was run: as §1
[13] = Inhibition of Enterococcus faecalis methionine aminopeptidase 1A using Met-AMC as substrate by Dixon method; how it was run: as §5
[14] = Inhibition of Mycobacterium tuberculosis methionine aminopeptidase 1C using Met-AMC as substrate by Dixon method
Salmonella typhimurium = test: Antibacterial activity against Salmonella typhimurium MTCC 3224 after 24 hrs by broth dilution assay; type: functional, Salmonella enterica subsp. enterica serovar Typhimurium; conditions: Salmonella enterica, MTCC 3224, 24 h; how it was run: as §4
Escherichia coli [15] = test: Synergistic antibacterial activity against Escherichia coli MRA11 after 18 hrs in presence of ciprofloxacin by checkerboard method; type: functional; conditions: MRA11, 18 h; how it was run: as §2
Escherichia coli [16] = test: Induction of cellular damage in Escherichia coli assessed as distorted cell membrane at MIC after 1 hr by TEM analysis; type: functional, organism-based
Escherichia coli [17] = test: Antibacterial activity against Escherichia coli ATCC 25922 after 24 hrs by broth dilution assay; type: functional; conditions: ATCC 25922, 24 h; how it was run: as §4

Compound: Cc1c(C(=O)/C=C(\O)C(=O)N[C@H](C)C(=O)O)oc2ccc(Br)cc12
- inhibition [1]: 87.7%
- ICmax (Escherichia coli [2]): 1024 µg/mL
- MIC (Escherichia coli [2]; Escherichia coli, MRAE33): 1020 µg/mL (≈ 2580 µM)
- fractional inhibitory concentration index (FICI) (Escherichia coli [3]): 1.0156
- Activity (CHO): Toxic
- ICmax (Escherichia coli [4]): 512 µg/mL
- MIC (Escherichia coli [4]; Escherichia coli, MRA11): 512 µg/mL (≈ 1290 µM)
- MIC (Escherichia coli [5]): 2 µg/mL
- IC50 (Pseudomonas aeruginosa [6]): 1.69 µg/mL (≈ 4.27 µM)
- ICmax (Escherichia coli [7]): 512 µg/mL
- ICmax (Escherichia coli [8]): 512 µg/mL
- MIC (Enterococcus faecalis): 125 µg/mL (≈ 316 µM)
- Activity (Pseudomonas aeruginosa [9]): Active
- ICmax (Escherichia coli [10]): 512 µg/mL
- MIC (Escherichia coli [10]; Escherichia coli, MRC17): 512 µg/mL (≈ 1290 µM)
- inhibition (Streptococcus pneumoniae): 98.2%
- Activity (Escherichia coli [11]): 100%
- IC50 (Klebsiella pneumoniae): 113 µg/mL (≈ 286 µM)
- Activity (Escherichia coli [12]): 100%
- Ki [13]: 11.9 µM
- Ki [14]: 9.89 µM
- MIC (Salmonella typhimurium): 500 µg/mL (≈ 1260 µM)
- MIC (Escherichia coli [15]): 512 µg/mL
- Activity (Escherichia coli [16]): Active
- MIC (Escherichia coli [17]): 62.5 µg/mL (≈ 158 µM)
